Assays:
[1] = target: Integrin alpha-IIb/beta-3 (Homo sapiens, UniProt P05106+P08514); experiment: Inhibition of integrin alpha-2b-beta-3 receptor by ELISA; assay type: protein-complex assay
How it was run: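 Solid-phase ELISA. Wells coated with fibrinogen (10 µg/mL) and blocked with 3% BSA in PBS/0.1% Tween 20 for 1 h at RT. Soluble αIIbβ3 (5 µg/mL) was incubated with serially diluted inhibitor in Tris pH 7.6, 150 mM NaCl, 1 mM MnCl2/MgCl2/CaCl2, 1 mg/mL BSA for 1 h at RT. Detection used anti-CD41b then anti-mouse-HRP, TMB, A450. IC50 was taken as the curve turning point.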

Integrin alpha-5/beta-1 [2] = target: T1, Integrin alpha-5/beta-1 (Homo sapiens, UniProt P05556+P08648); experiment: Inhibition of integrin alpha-5-beta-1 receptor by ELISA; assay type: protein-complex assay
T1 sequence (P05556 21-798 limits assumed): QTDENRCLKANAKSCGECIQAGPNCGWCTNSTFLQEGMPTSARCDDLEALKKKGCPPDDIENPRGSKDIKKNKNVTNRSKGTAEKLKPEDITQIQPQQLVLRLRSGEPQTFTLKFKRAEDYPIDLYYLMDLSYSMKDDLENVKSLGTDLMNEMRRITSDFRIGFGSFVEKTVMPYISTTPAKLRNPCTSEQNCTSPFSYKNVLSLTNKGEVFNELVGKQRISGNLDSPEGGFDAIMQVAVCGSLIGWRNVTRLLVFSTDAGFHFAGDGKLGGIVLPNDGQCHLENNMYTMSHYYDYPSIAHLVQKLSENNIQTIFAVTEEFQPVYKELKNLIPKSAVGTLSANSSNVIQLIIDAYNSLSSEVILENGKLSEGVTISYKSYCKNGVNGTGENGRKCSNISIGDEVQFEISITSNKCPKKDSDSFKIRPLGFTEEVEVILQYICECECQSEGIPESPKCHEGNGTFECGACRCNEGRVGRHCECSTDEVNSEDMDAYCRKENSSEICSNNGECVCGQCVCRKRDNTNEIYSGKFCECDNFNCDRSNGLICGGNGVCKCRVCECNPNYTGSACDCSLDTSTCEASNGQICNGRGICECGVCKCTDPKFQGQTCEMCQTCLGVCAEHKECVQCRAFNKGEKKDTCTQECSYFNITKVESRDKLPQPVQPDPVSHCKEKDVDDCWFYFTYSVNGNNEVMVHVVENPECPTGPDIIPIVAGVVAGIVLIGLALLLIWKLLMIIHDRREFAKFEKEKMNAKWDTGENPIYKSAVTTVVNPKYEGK
T1 sequence (P08648 42-894 limits assumed): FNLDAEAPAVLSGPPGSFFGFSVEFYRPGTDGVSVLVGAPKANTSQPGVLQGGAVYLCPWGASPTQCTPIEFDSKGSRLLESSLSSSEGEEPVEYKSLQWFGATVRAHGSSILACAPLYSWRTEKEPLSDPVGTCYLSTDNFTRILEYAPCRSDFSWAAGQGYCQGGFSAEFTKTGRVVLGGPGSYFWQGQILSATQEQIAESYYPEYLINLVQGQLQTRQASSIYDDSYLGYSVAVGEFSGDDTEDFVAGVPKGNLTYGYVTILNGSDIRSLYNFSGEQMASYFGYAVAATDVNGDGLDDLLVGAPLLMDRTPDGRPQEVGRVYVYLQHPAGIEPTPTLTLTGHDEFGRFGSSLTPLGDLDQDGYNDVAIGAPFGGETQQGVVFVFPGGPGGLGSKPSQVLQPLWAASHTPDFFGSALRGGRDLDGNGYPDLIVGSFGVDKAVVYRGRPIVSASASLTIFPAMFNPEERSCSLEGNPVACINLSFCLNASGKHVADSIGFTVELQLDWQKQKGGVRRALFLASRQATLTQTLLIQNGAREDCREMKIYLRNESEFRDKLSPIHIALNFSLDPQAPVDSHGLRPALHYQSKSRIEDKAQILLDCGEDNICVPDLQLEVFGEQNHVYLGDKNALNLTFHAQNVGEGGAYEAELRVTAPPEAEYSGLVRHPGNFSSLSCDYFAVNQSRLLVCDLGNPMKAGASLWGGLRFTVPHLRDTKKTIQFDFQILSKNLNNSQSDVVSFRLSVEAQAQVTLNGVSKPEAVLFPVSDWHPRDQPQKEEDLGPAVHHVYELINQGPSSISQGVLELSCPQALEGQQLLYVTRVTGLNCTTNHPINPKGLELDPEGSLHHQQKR
T1 sequence (P08648 895-1049 limits assumed): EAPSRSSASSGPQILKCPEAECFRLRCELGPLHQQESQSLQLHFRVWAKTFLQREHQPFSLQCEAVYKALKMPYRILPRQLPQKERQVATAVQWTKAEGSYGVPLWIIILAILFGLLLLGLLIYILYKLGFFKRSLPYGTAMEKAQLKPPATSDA
How it was run: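 Wells coated overnight at 4°C with fibronectin (0.25 µg/mL) at pH 9.6, then blocked with 3% BSA. Bound integrin was detected with anti-human-Fc-HRP, TMB, A450. IC50 was taken from the curve turning point.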

Integrin alpha-V/beta-5 = Integrin alpha-V/beta-5 (Homo sapiens, UniProt P06756+P18084); experiment: Inhibition of integrin alpha-V-beta-5 receptor by ELISA; assay type: protein-complex assay
Sequence of Integrin alpha-V/beta-5 (P06756 31-889 limits assumed): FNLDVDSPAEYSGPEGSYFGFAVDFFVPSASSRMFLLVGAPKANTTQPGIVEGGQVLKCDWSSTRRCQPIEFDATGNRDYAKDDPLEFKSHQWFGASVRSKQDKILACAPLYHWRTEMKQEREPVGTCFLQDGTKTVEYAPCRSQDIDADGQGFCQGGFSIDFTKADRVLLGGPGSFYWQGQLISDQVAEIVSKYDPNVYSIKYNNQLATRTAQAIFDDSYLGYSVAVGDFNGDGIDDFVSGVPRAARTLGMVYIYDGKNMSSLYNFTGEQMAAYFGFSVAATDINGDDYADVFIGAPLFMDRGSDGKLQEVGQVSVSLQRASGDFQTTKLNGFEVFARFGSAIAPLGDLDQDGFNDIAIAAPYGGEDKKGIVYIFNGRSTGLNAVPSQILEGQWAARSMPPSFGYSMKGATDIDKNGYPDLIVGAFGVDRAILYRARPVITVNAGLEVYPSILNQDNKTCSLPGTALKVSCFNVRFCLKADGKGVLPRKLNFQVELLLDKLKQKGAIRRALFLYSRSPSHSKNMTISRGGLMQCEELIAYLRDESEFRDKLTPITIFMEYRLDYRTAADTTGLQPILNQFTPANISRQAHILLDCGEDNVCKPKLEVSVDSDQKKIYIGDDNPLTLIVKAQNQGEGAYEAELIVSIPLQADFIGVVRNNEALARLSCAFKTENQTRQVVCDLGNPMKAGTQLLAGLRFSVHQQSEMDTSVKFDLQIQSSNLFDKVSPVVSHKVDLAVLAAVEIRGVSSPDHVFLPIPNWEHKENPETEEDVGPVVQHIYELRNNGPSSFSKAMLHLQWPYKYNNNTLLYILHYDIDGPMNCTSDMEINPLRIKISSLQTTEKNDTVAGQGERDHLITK
Sequence of Integrin alpha-V/beta-5 (P06756 891-1048 limits assumed): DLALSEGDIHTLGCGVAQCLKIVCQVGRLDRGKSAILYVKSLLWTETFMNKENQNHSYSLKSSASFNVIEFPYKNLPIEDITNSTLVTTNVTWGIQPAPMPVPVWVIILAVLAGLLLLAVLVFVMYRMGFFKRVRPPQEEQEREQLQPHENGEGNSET
Sequence of Integrin alpha-V/beta-5 (P18084 24-799 limits assumed): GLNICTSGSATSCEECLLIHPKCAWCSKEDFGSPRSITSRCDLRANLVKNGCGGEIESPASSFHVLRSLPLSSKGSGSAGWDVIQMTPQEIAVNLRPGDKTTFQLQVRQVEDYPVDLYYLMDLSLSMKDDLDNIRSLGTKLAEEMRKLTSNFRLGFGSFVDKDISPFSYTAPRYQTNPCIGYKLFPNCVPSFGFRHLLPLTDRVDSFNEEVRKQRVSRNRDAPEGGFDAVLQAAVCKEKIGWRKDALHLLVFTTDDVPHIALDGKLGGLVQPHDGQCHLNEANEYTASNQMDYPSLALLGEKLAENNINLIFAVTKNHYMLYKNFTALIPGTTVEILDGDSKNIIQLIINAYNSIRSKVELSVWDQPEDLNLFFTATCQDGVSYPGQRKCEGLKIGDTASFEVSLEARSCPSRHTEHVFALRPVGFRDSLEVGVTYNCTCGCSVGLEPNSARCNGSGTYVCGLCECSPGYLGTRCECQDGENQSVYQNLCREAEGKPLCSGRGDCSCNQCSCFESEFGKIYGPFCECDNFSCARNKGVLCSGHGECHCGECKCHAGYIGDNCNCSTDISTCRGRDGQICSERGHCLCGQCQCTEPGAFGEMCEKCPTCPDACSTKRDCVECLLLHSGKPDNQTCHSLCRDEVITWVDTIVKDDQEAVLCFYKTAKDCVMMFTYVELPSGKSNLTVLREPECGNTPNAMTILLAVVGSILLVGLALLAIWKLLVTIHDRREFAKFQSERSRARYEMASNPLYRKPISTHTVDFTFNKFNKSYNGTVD
How it was run: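 ELISA on vitronectin coating (5 µg/mL). Soluble αvβ5 (1.5 µg/mL) was incubated with serially diluted inhibitor for 1 h at RT in Tris pH 7.6, NaCl, 1 mM each MnCl2/MgCl2/CaCl2, BSA, 0.05% Tween 20. Detection used anti-αvβ5 and anti-mouse-HRP, TMB, A450. IC50 was the inflection point.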

Integrin alpha-V/beta-3 = Integrin alpha-V/beta-3 (Homo sapiens, UniProt P05106+P06756); experiment: Inhibition of integrin alpha-V-beta-3 receptor by ELISA; assay type: protein-complex assay
Sequence of Integrin alpha-V/beta-3 (P05106 27-788 limits assumed): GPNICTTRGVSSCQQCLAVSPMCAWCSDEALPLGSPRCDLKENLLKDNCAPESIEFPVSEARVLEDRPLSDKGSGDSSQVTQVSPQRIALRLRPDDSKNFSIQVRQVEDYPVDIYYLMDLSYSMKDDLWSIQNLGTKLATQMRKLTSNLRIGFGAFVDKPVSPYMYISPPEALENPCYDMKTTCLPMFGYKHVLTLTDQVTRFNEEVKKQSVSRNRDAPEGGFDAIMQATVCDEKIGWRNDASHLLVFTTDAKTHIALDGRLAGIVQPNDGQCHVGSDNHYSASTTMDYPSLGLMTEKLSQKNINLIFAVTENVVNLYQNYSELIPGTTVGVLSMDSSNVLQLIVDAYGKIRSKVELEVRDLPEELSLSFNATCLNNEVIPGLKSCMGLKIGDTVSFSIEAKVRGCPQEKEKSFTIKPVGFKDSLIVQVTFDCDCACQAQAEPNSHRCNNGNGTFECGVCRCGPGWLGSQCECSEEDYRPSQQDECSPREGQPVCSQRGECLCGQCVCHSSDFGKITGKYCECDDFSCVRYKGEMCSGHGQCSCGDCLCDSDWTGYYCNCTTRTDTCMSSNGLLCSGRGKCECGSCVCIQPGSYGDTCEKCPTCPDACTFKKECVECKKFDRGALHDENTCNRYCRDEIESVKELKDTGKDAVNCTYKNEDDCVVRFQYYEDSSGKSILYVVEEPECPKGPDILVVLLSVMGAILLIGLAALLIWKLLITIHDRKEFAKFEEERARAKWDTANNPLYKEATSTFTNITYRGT
Sequence of Integrin alpha-V/beta-3 (P06756 31-889 limits assumed): as the sequence (P06756 31-889 limits assumed) above
Sequence of Integrin alpha-V/beta-3 (P06756 891-1048 limits assumed): as the sequence (P06756 891-1048 limits assumed) above
How it was run: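 Vitronectin-coated wells (1 µg/mL) were blocked with 3% BSA/PBS-Tween. Soluble αvβ3 (1 µg/mL) was incubated with serially diluted inhibitor for 1 h at RT in Tris/NaCl/MnCl2/BSA buffer. Binding was read with anti-αvβ3 plus anti-mouse-HRP, then TMB, absorbance 450 nm. IC50 was taken at the turning point of the inhibition curve.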

Integrin alpha-5/beta-1 [3] = target: T1, Integrin alpha-5/beta-1; experiment: Inhibition of integrin alpha-5-beta-1 receptor expressed in HEK293 cells; assay type: cell-based
How it was run: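 HEK293 cells with endogenous α5β1 were tested for adhesion to fibronectin. IC50 was determined.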

[4] = Inhibition of integrin alpha-3b-beta-1 receptor by ELISA; set-up: species or system Homo sapiens
How it was run: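 Solid-phase ELISA. Wells coated with laminin (5 µg/mL) and blocked with 3% BSA/PBS-Tween. Soluble α3β1 (2 µg/mL) was incubated with serially diluted inhibitor in Tris pH 7.6, NaCl, 1 mM MnCl2, BSA, 0.05% Tween 20 for 1 h at RT. Detection used polyclonal anti-α3β1 then anti-rabbit-HRP, TMB/H2SO4, absorbance 450 nm. IC50 was taken as the inflection point.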

Homo sapiens [5] = species on record: Homo sapiens; experiment: Selectivity for integrin alpha5beta1 over alphaVbeta3 receptor
Homo sapiens [6] = species on record: Homo sapiens; experiment: Selectivity for integrin alpha-5-beta-1 over alpha2bbeta3 receptor
Homo sapiens [7] = species on record: Homo sapiens; experiment: Selectivity for integrin alpha-5-beta-1 over alphaVbeta5 receptor
Homo sapiens [8] = species on record: Homo sapiens; experiment: Selectivity for integrin alpha5beta1 over alpha-3-beta-1 receptor
[9] = Stability in human microsome at 1 uM after 1 hr; assay type: ADME; conditions: microsomes, read-out: Stability
How it was run: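 Compound at 1 µM was incubated with human microsomes for 1 h, and the percentage remaining was recorded.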

Question: With `COc1ccnc(NC[C@@H]2C[C@@H](OCC(=O)NC[C@H](NC(=O)c3c(C)cc(C)cc3C)C(=O)O)CN2C(=O)CC(C)(C)C)c1` as the compound, how does the IC50 [1] read?
Answer: > 50000 nM

Question: And the IC50 (Integrin alpha-5/beta-1 [2])?
Answer: 0.55 nM

Question: And the IC50 (Integrin alpha-V/beta-5)?
Answer: 6800 nM

Question: And the IC50 (Integrin alpha-V/beta-3)?
Answer: 3300 nM

Question: What about the IC50 (Integrin alpha-5/beta-1 [3]) of the same compound?
Answer: 50 nM

Question: And the IC50 [4]?
Answer: 13000 nM

Question: Which IC50 (Integrin alpha-5/beta-1 [2]) does the source give for `Cc1cc(C)c(S(=O)(=O)N[C@@H](CNC(=O)CO[C@H]2CN[C@H](CNc3ccccn3)C2)C(=O)O)c(C)c1` here?
Answer: 286 nM

Question: For `Cc1cc(C)c(C(=O)N[C@@H](CNC(=O)CO[C@@H]2C[C@@H](CNc3ccccn3)N(C(=O)OCc3ccccc3)C2)C(=O)O)c(C)c1`, which Selectivity ratio (Homo sapiens [5]) is on record?
Answer: 10000

Question: What about the Selectivity ratio (Homo sapiens [6]) of the same compound?
Answer: 10000

Question: What about the IC50 [1] of the same compound?
Answer: > 50000 nM

Question: And the IC50 (Integrin alpha-5/beta-1 [2])?
Answer: 3.5 nM

Question: What about the Selectivity ratio (Homo sapiens [7]) of the same compound?
Answer: 10000

Question: And the Selectivity ratio (Homo sapiens [8])?
Answer: 10000

Question: What about the IC50 (Integrin alpha-V/beta-5) of the same compound?
Answer: 30000 nM

Question: What about the IC50 (Integrin alpha-V/beta-3) of the same compound?
Answer: 30000 nM

Question: What about the IC50 [4] of the same compound?
Answer: 36000 nM

Question: Which results are given for `CC1(C(=O)N[C@@H](CNC(=O)CO[C@@H]2C[C@@H](CNc3ccccn3)N(C(=O)OCc3ccccc3)C2)C(=O)O)CCCCC1`?
Answer: IC50 [1]: > 50000 nM; IC50 (Integrin alpha-5/beta-1 [2]): 1.7 nM; IC50 (Integrin alpha-V/beta-5): 550 nM; IC50 (Integrin alpha-V/beta-3): 880 nM

Question: For `COc1ccnc(NC[C@@H]2C[C@@H](OCC(=O)NC[C@H](NS(=O)(=O)c3c(C)cc(C)cc3C)C(=O)O)CN2C(=O)OCc2ccccc2)c1`, which IC50 [1] is on record?
Answer: 7.7 nM

Question: What about the IC50 (Integrin alpha-5/beta-1 [2]) of the same compound?
Answer: 1.1 nM

Question: What about the IC50 (Integrin alpha-V/beta-5) of the same compound?
Answer: 19 nM

Question: What about the IC50 (Integrin alpha-V/beta-3) of the same compound?
Answer: 2.4 nM

Question: With `Cc1cc(C)c(S(=O)(=O)N[C@@H](CNC(=O)CO[C@@H]2C[C@@H](CNc3ccccn3)N(CCCc3ccccc3)C2)C(=O)O)c(C)c1` as the compound, how does the IC50 (Integrin alpha-5/beta-1 [2]) read?
Answer: 670 nM

Question: With `COc1ccnc(NC[C@@H]2C[C@@H](OCC(=O)NC[C@H](NS(=O)(=O)c3c(C)cc(C)cc3C)C(=O)O)CN2C(=O)CC(C)(C)C)c1` as the compound, how does the IC50 [1] read?
Answer: 11000 nM

Question: And the IC50 (Integrin alpha-5/beta-1 [2])?
Answer: 0.9 nM

Question: What about the IC50 (Integrin alpha-V/beta-5) of the same compound?
Answer: 29 nM

Question: And the IC50 (Integrin alpha-V/beta-3)?
Answer: 4 nM

Question: For `COc1ccnc(NC[C@@H]2C[C@@H](OCC(=O)NC[C@H](NC(=O)C3(C)CCCCC3)C(=O)O)CN2C(=O)CC(C)(C)C)c1`, which IC50 [1] is on record?
Answer: > 50000 nM

Question: What about the IC50 (Integrin alpha-5/beta-1 [2]) of the same compound?
Answer: 0.55 nM

Question: And the IC50 (Integrin alpha-V/beta-5)?
Answer: 4300 nM

Question: What about the IC50 (Integrin alpha-V/beta-3) of the same compound?
Answer: 980 nM

Question: And the IC50 [4]?
Answer: 50000 nM

Question: For `Cc1cc(C)c(S(=O)(=O)N[C@@H](CNC(=O)CO[C@@H]2C[C@@H](CNc3ccccn3)N(C(=O)OCc3ccccc3)C2)C(=O)O)c(C)c1`, which IC50 (Integrin alpha-V/beta-5) is on record?
Answer: 330 nM

Question: And the IC50 (Integrin alpha-V/beta-3)?
Answer: 16 nM

Question: What about the IC50 [4] of the same compound?
Answer: > 200000 nM

Question: And the remaining at 1 h, 1 µM [9]?
Answer: 43%

Question: With `Cc1cc(C)c(S(=O)(=O)N[C@@H](CNC(=O)CO[C@@H]2C[C@@H](CNc3ccccn3)N(C(=O)CCc3ccccc3)C2)C(=O)O)c(C)c1` as the compound, how does the IC50 (Integrin alpha-5/beta-1 [2]) read?
Answer: 25 nM

Question: What about the IC50 (Integrin alpha-V/beta-3) of the same compound?
Answer: 38 nM

Question: For `Cc1cc(C)c(S(=O)(=O)N[C@@H](CNC(=O)CO[C@@H]2C[C@@H](CNc3cccc(C)n3)N(C(=O)OCc3ccccc3)C2)C(=O)O)c(C)c1`, which IC50 (Integrin alpha-5/beta-1 [2]) is on record?
Answer: 231 nM

Question: What about the IC50 (Integrin alpha-V/beta-3) of the same compound?
Answer: 21 nM

Question: Which results are given for `COc1ccnc(NC[C@@H]2C[C@@H](OCC(=O)NC[C@H](NC(=O)c3c(C)cc(C)cc3C)C(=O)O)CN2C(=O)OCc2ccccc2)c1`?
Answer: IC50 [1]: 50000 nM; IC50 (Integrin alpha-5/beta-1 [2]): 0.54 nM; IC50 (Integrin alpha-V/beta-5): 2700 nM; IC50 (Integrin alpha-V/beta-3): 3400 nM; IC50 [4]: 20000 nM

Question: Which IC50 [1] does the source give for `O=C(CO[C@@H]1C[C@@H](CNc2ccccn2)N(C(=O)OCc2ccccc2)C1)NC[C@H](NS(=O)(=O)c1ccccc1)C(=O)O` here?
Answer: 12000 nM

Question: What about the IC50 (Integrin alpha-5/beta-1 [2]) of the same compound?
Answer: 86 nM

Question: And the IC50 (Integrin alpha-V/beta-5)?
Answer: 260 nM

Question: What about the IC50 (Integrin alpha-V/beta-3) of the same compound?
Answer: 6.3 nM

Question: With `O=C(CO[C@@H]1C[C@@H](CNc2ccccn2)N(C(=O)OCc2ccccc2)C1)NC[C@H](NC(=O)c1ccccc1)C(=O)O` as the compound, how does the IC50 (Integrin alpha-5/beta-1 [2]) read?
Answer: 155 nM

Question: What about the IC50 (Integrin alpha-V/beta-3) of the same compound?
Answer: 140 nM

Question: With `Cc1cc(C)c(S(=O)(=O)N[C@@H](CNC(=O)CO[C@@H]2C[C@@H](CNc3cc(Cl)ccn3)N(C(=O)OCc3ccccc3)C2)C(=O)O)c(C)c1` as the compound, how does the IC50 (Integrin alpha-5/beta-1 [2]) read?
Answer: 445 nM

Question: Which IC50 [1] does the source give for `Cc1cc(C)c(S(=O)(=O)N[C@@H](CNC(=O)CO[C@@H]2C[C@@H](CNc3ccccn3)N(C(=O)CC(C)(C)C)C2)C(=O)O)c(C)c1` here?
Answer: 8000 nM

Question: What about the IC50 (Integrin alpha-5/beta-1 [2]) of the same compound?
Answer: 6 nM

Question: What about the IC50 (Integrin alpha-V/beta-5) of the same compound?
Answer: 245 nM

Question: And the IC50 (Integrin alpha-V/beta-3)?
Answer: 36 nM

Question: What about the remaining at 1 h, 1 µM [9] of the same compound?
Answer: 70%

Question: What does the source list for `COC(=O)N1C[C@H](OCC(=O)NC[C@H](NS(=O)(=O)c2c(C)cc(C)cc2C)C(=O)O)C[C@H]1CNc1ccccn1`?
Answer: IC50 (Integrin alpha-5/beta-1 [2]): 15 nM; IC50 (Integrin alpha-V/beta-3): 9 nM

Question: For `COc1ccnc(NC[C@@H]2C[C@@H](OCC(=O)NC[C@H](NC(=O)C3(C)CCCCC3)C(=O)O)CN2C(=O)OCc2ccccc2)c1`, which IC50 [1] is on record?
Answer: > 50000 nM

Question: What about the IC50 (Integrin alpha-5/beta-1 [2]) of the same compound?
Answer: 0.8 nM

Question: And the IC50 (Integrin alpha-V/beta-5)?
Answer: 3100 nM

Question: And the IC50 (Integrin alpha-V/beta-3)?
Answer: 690 nM

Question: What about the IC50 [4] of the same compound?
Answer: 30000 nM

Question: What does the source list for `Cc1cc(C)c(C(=O)N[C@@H](CNC(=O)CO[C@@H]2C[C@@H](CNc3ccccn3)N(C(=O)CC(C)(C)C)C2)C(=O)O)c(C)c1`?
Answer: IC50 [1]: > 50000 nM; IC50 (Integrin alpha-5/beta-1 [2]): 1.6 nM; IC50 (Integrin alpha-V/beta-5): > 50000 nM; IC50 (Integrin alpha-V/beta-3): 16000 nM

Question: For `CC(C)(C)CC(=O)N1C[C@H](OCC(=O)NC[C@H](NC(=O)C2(C)CCCCC2)C(=O)O)C[C@H]1CNc1ccccn1`, which IC50 [1] is on record?
Answer: > 50000 nM

Question: And the IC50 (Integrin alpha-5/beta-1 [2])?
Answer: 1.4 nM

Question: And the IC50 (Integrin alpha-V/beta-5)?
Answer: 2300 nM

Question: What about the IC50 (Integrin alpha-V/beta-3) of the same compound?
Answer: 1600 nM
